Tested on: MS2 coat protein
Experiment: apparent Kd, MS2 coat protein; higher = weaker binding; RNA-MaP array; FMN 200 µM where present
Outline: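 The titrant was SNAP-549-labelled MS2 coat protein, run from 0.7 or 1.5 nM in doubling steps to 3 µM. It was applied to designs transcribed by stalled E. coli RNA polymerase on Illumina sequencing-chip clusters, without ligand first and then with constant ligand, in 100 mM Tris-HCl pH 7.5, 80 mM KCl, 4 mM MgCl2, BSA, DTT, yeast tRNA and Tween-20. The apparent Kd is the median of filtered per-cluster binding-curve fits, with green signal normalised to red-channel RNA signal and control-cluster median Fmax.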

[1] = designed as: OFF switch for flavin mononucleotide, no ligand
[2] = ligand present: flavin mononucleotide, designed as: OFF switch for flavin mononucleotide
[3] = designed as: ON switch for flavin mononucleotide, no ligand
[4] = ligand present: flavin mononucleotide, designed as: ON switch for flavin mononucleotide

Sequence | apparent Kd [1] | apparent Kd [2] | apparent Kd [3] | apparent Kd [4]
ACGUUAAAAGGAUAUACAUGAGGAUCACCCAUGUUGUUCGAACCGGUAAACCCUCUAUGUAGAAGGUUUGGCGC | 16 nM | 17.9 nM |  | 
ACCAGCGAUAUUUCGGUGAGUCAACCAGAAGGGACGAAGCCACAUGAGGAUCACCCAUGUCACUGUCAGGAUAUGGGAAGCGAC |  |  | 364 nM | 29.5 nM
GAUCAACAUGAGGAUCACCCAUGUGAGGAUAUGAUACUAUGUACUUCGGUACAUAGUAUCAGAAGGCAUAUUGA | 54.8 nM | 41.9 nM |  | 
UCCCUUGCUGGAGGAUAUCGCACAUGAGGAUCACCCAUGUCGGCACUCGGGCGCAUCCUCUUGGACGAGAAGGCCAGGAGGUAC | 179 nM | 79.4 nM |  | 
GCGUAUAUAAGAUUUAUAAAACAGUCAGAAGGUGAUAAGACGACAUGAGGAUCACCCAUGUAAUUCAAGGAUAUGAUCAUACGC |  |  | 54.3 nM | 23.3 nM
UGGUACAUGGGAGGAUAUCAUGAACUUACAUGAGGAUCACCCAUGUCGAUGGAGACAUCGGAGAUUGAGAAGGCCCAUGUACCU |  |  | 77.6 nM | 22.4 nM
CCACAUGAGGAUCACCCAUGUGACUUCUGUGGCCCGGUGUUGCAGGAUAUCGCAAGGUUAGUUGACGAGAAGGGCGACGGUGGU | 31.1 nM | 102 nM |  | 
UGCGAACAGGCUAACAUGAGGAUCACCCAUGUGGACUCAUGGUAGGAUAUCGGGAAGGAGGAAACCGAGAAGGGCCGGUGAGCU |  |  | 217 nM | 150 nM
GAUGAGAGAGGAUAUACAUGAGGAUCACCCAUGUAAUUUUCGGACAUGGAAGCCUGAUGUAGAAGGCUCGCAUG | 78.5 nM | 38.6 nM |  | 
UGUCGGAGCAGAGGAUAUUACAUGAGGAUCACCCAUGUAUGAAGCAAUAGCUGGAAACAGCAAUGUAAGAAGGCUGCUCCGACA | 5.7 nM | 7 nM |  | 
GGUGGACAUGAGGAUCACCCAUGUGAGGAUAUCGGCCGGUUCGUGGUGGCUGGCGUCUCGAGAAGGCACAUAGU | 153 nM | 129 nM |  | 
AGCAUGCAGUAGGAUAUCGAUCCACAAUAUGAACGAGAAGGACUGACAUGAGGAUCACCCAUGUGCGUCCUAGG | 16.7 nM | 16.6 nM |  | 
ACAUGAGGAUCACCCAUGUGGAGUGAAGAAGGUGGAUACUUAUGACUCUCCCAUGUACAUAGGACUGAGGAUAUUCUAAUAAUU |  |  | 31.2 nM | 27.2 nM
AUACAUGAGGAUCACCCAUGUAAUUAAUUAAUUAAUAAGAUCAAGGAUAUCAGCUCGAAUAGAGCUGAGAAGGUGAUCACAUGU |  |  | 240 nM | 266 nM
ACUUAUUGAGGAUAUACAGAAAAUUACAUGAGGAUCACCCAUGUUCUUCAAUGUAUAUAUGUAGAAGGCAGAAUAG | 14.4 nM | 27.6 nM |  | 
UUCUGGCUAGGAUAUACAGUGUCCACGAGUUAGUUGCCCUAACAUGAGGAUCACCCAUGUAGAAGGAGCGAGAA | 48.2 nM | 83.7 nM |  | 
GAAUGGGUAGAAGGACAUGAGGAUCACCCAUGUAGUGUGACUAAGGAUAUUAGAGAAGAUUGACGUAAGAAGGUAGAUGUGAGG | 134 nM | 117 nM |  | 
AGAAGGCUACAGAAGGGACACACACGGUGGGAGUCAGGAUAUGUAGAGAAAACGUUACAUGAGGAUCACCCAUGUAGACCUUCC |  |  | 73.9 nM | 16.8 nM
UUAAAUCAUGUAGGAUAUGCAUGGCGAAGCUACGCAGAAGGACAUGAGGAUCACCCAUGUUCUAGCUACCGAGAACGGUGGCAA | 19.1 nM | 74.1 nM |  | 
AAUACAUGAGGAUCACCCAUGUUAUGAUCAAACAAUAUGAGUGAGGAUAUACUGAGUUAGUUAUGGUAGAAGGCACUGGGUUCA |  |  | 79.9 nM | 45.3 nM
GCAGCGUAUGUAGGAUAUCGGUCAGUUUCUGAUCGAGAAGGACAUGAGGAUCACCCAUGUAAAUUUCCGACUUUGUCGGGCUGC | 7.04 nM | 8.73 nM |  | 
UAUUUUAACUAAGGAUAUCUGUAUUAUGUAGAAACAUGAGGAUCACCCAUGUUCUUGAUAUUAUAGGAGAAGGUAGAUGAAUAA |  |  | 6.6 nM | 5.72 nM
CAUUAAUAGUAGAAGGGUCAAGUUUUGGGUAGGGCAGGAUAUACGAACAAGAAACAUGAGGAUCACCCAUGUGUCCAUGUCAUG | 33.9 nM | 29.6 nM |  | 
GGUGCGAGUGUGAGGAUAUGCUGGUCGUAAGAUCAGCAGAAGGCACAUGAGGAUCACCCAUGUGAAAACGUACC | 22.3 nM | 145 nM |  | 

Reference: the EternaBench riboswitch data
